Ends that are not written are not given here.
How the values were obtained:
[1] = system: BRD4; experiment: Immunoblotting of BRD4 protein; assay type: cell-based; details: MCF7 cells, MZ1 1 μM, 24 h, compared with TAT-PiET-PROTAC 10 μM
[2] = system: MDA-MB-231 cell-derived xenografts; experiment: MDA-MB-231 cell-derived xenograft mouse model; assay type: in vivo, BALB/c nude mice; details: tumor samples, 25 mg/kg ip every 2 days
Summary of the method: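 Female BALB/c nude mice (4–6 weeks) were implanted subcutaneously with 5 × 10^6 MDA-MB-231 cells in PBS and randomized at ~50 mm3. Peptide in normal saline was given at 25 mg/kg i.p. every 2 days. Tumours were analysed by RT-qPCR for c-Myc, N-myc and CCND1 (three biological repeats).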

[3] = system: c-Myc, N-myc, CCND1 expression in MDA-MB-231 cells; experiment: RT-qPCR and immunoblotting of BRD4/JMJD6 target genes, MDA-MB-231 cells; assay type: cell-based; details: 10 μM 6 h in cells; xenograft tumor samples; RT-qPCR
[4] = system: c-Myc, N-myc, CCND1 expression in MCF7 cells; experiment: RT-qPCR and immunoblotting of BRD4/JMJD6 target genes, MCF7 cells; assay type: cell-based; details: 10 μM 6 h in cells; xenograft tumor samples; RT-qPCR
[5] = system: MCF7 cell-derived xenografts; experiment: MCF7 cell-derived xenograft mouse model; assay type: in vivo, BALB/c nude mice; details: tumor samples, 25 mg/kg ip every 2 days
Summary of the method: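 Female BALB/c nude mice (4–6 weeks) implanted subcutaneously with 5 × 10^6 MCF7 cells in PBS, with estrogen (E2, 10–2 M) brushed on every 2 days. Randomized at ~50 mm3 tumor volume. Test peptide was given in normal saline, 25 mg/kg i.p., every 2 days. Tumor lysates (Tris-HCl pH 7.4, NaCl, EDTA, 1% Triton X-100) were immunoblotted after 10% SDS-PAGE.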

[6] = system: tamoxifen-resistant MCF7 cells; experiment: Cell proliferation and colony formation, tamoxifen-resistant MCF7; assay type: cell-based; details: peptide inhibitors 10 μM, tamoxifen 3 μM, cell proliferation and colony formation assay
Summary of the method: (§1)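 Resistant lines (MCF7 in DMEM; T47D in RPMI-1640; 10% FBS, 37 °C, 5% CO2) given peptide inhibitor 10 μM and tamoxifen 3 μM, alone or combined. Proliferation: 2 × 10^3 cells/well for the days indicated, then tetrazolium (CellTiter 96 Aqueous One) reagent for 1 h at 37 °C and absorbance at 490 nm. Colonies: 1 × 10^3 cells/well for 2 weeks, crystal violet stain dissolved in 10% acetic acid, read at 590 nm.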

[7] = system: tamoxifen-resistant T47D cells; experiment: Cell proliferation and colony formation, tamoxifen-resistant T47D; assay type: cell-based; details: peptide inhibitors 10 μM, tamoxifen 3 μM, cell proliferation and colony formation assay
Summary of the method: as §1

Row | Compound | degradation of full-length BRD4 protein [1] | c-Myc, N-myc, and CCND1 mRNA and protein levels in MDA-MB-231 cell-derived xenografts [2] | degradation of BRD4 and JMJD6 in MDA-MB-231 cell-derived xenografts ([2]; immunoblot) | mRNA levels of BRD4 or JMJD6, MDA-MB-231 (culture cells or xenografts) [3] | mRNA levels of BRD4 or JMJD6, MCF7 (culture cells or xenografts) [4] | c-Myc, N-myc, and CCND1 mRNA and protein levels in MCF7 cell-derived xenografts [5] | degradation of BRD4 and JMJD6 in MCF7 cell-derived xenografts ([5]; immunoblot) | resensitization of tamoxifen-resistant MCF7 cells to tamoxifen [6] | sensitivity of tamoxifen-resistant T47D cells to tamoxifen [7]
1 | Cc1ncsc1-c1ccc(CNC(=O)[C@@H]2C[C@@H](O)CN2C(=O)[C@@H](NC(=O)COCCOCCOCCNC(=O)C[C@@H]2N=C(c3ccc(Cl)cc3)c3c(sc(C)c3C)-n3c(C)nnc32)C(C)(C)C)cc1 [MZ1] | induced the degradation of full-length BRD4 protein as effectively as TAT-PiET-PROTAC (10 μM) | – | – | – | – | – | – | – | –
2 | TAT-PiET-PROTAC: PROTAC-modified TAT-PiET: VHL ligand peptide joined by AHX to the C-terminus (YGRKKRRQRRRRNQKFKCGE; not fully specified (C-terminus)) | – | significant decrease | induced the degradation of BRD4 and JMJD6 in xenografts | did not affect | did not affect | significant decrease | induced the degradation of BRD4 and JMJD6 in xenografts | resensitized | became sensitive to tamoxifen
3 | YGRKKRRQRRRRNQKFKCGE [TAT-PiET] | – | significant decrease | – | did not affect | did not affect | significant decrease | – | resensitized | became sensitive to tamoxifen
